# From ChEMBL document CHEMBL1127497, “Studies on antiulcer drugs. 7. 2-Guanidino-4-pyridylthiazoles as histamine H2-receptor antagonists with potent gastroprotective effects against nonsteroidal antiinflammatory drug-induced injury” (J Med Chem, 1994)
# Key:
# [1] = target: Histamine H2 receptor (Cavia porcellus) (UniProt P47747); test: H2 receptor antagonistic activity against histamine stimulated chronotropic response in isolated guinea pig right atrium at 1x10E-6 g/mL.; type: functional, tissue-based; conditions: Cardiac atrium
# How it was run: (§1)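 Guinea pig atrial strip under 0.3–0.6 g tension in Tyrode solution, 30 °C, gassed with 95% O2-5% CO2. Beating rate recorded. Histamine HCl 1 × 10-6 g/mL given; after washout, test compound added (single-concentration screen 1 × 10-6 g/mL) and histamine response compared before and 30 min after dosing. IC50 from three doses by probit analysis, three atria per dose.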
# Rattus norvegicus [2] = test: Inhibition of histamine stimulated gastric acid secretion in lumen perfused anaesthetized rats after 1 mg/kg intravenous dose; type: functional; conditions: Stomach
# How it was run: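 Male SD rats (~250 g), fasted 24 h, urethane 1.25 g/kg ip. Stomach lumen perfused with saline; perfusate titrated with 25 mM NaOH. Histamine infused iv at 3 mg/kg/h. At plateau, compound given iv at 1 mg/kg. Result expressed as maximal inhibition of acid output; n = 2.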
# Rattus norvegicus [3] = test: Inhibition of aspirin induced gastric lesions in rats after peroral dose of 32 mg/kg; type: functional; conditions: Stomach, route oral
# How it was run: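 Male SD rats (~200 g), fasted 24 h. Test compound given orally in 0.1% MC, then aspirin 200 mg/kg in 0.2 N HCl/0.1% MC (10 mL/kg) orally 30 min later. Rats killed 1 h after aspirin. Ulcer index is the summed lesion length (mm); % inhibition is relative to controls. Seven rats per group for screening; ED50 by probit from three doses, ten rats per dose.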
# Histamine H2 receptor = Histamine H2 receptor (Cavia porcellus, UniProt P47747); test: Compound was tested for H2 receptor antagonistic activity against histamine stimulated chronotropic response in isolated guinea pig right atrium; type: functional, tissue-based, Cardiac atrium; how it was run: as §1
# Canis familiaris = test: Evaluated against tetragastrin stimulated gastric acid secretion in conscious Hiedenhain-pouch dogs at a dose of 0.32 mg/kg, po; type: functional; conditions: Canis lupus familiaris, Stomach
# How it was run: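 Beagle Heidenhain-pouch dogs, 8–13 kg, oral dosing. Acid concentration titrated to pH 7 with 0.1 N NaOH; total acid output is volume × concentration. Change is relative to predosing output. ED50 by probit from three or four doses, three or four dogs per dose.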
# Histamine H2 receptor (Cavia porcellus), sequence (P47747 whole entry): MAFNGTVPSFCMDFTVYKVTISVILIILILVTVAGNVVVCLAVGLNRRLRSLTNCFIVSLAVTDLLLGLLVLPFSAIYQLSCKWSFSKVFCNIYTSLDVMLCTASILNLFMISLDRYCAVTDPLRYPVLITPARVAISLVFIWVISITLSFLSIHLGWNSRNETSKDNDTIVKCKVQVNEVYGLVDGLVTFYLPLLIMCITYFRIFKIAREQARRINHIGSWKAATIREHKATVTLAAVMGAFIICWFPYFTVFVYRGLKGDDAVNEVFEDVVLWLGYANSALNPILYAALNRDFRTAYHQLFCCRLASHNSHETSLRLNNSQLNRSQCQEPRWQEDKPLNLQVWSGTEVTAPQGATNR
# Histamine H2 receptor, sequence (P47747 whole entry): as above
inhibition [1],IC50 (Histamine H2 receptor),SMILES,inhibition in vivo at 1 mg/kg (Rattus norvegicus [2]),inhibition in vivo at 32 mg/kg (Rattus norvegicus [3]),inhibition in vivo at 0.32 mg/kg (Canis familiaris)
43%,–,C/N=C(\NC#N)NCc1cccc(-c2csc(N=C(N)N)n2)n1,15%,37%,–
3%,–,CC(=O)NCCc1cccc(-c2csc(N=C(N)N)n2)n1,58%,31%,–
46%,–,N=C(N)Nc1nc(-c2cccc(CNC=O)n2)cs1,83%,57%,–
37%,–,CSCC(=O)NCc1cccc(-c2csc(N=C(N)N)n2)n1,4%,80%,–
–,300 nM,NC(N)=Nc1nc(CSCCC(N)=NS(N)(=O)=O)cs1 [FAMOTIDINE],–,–,–
50%,–,CS(=O)(=O)NCc1cccc(-c2csc(N=C(N)N)n2)n1,46%,60%,–
2%,–,N=C(N)Nc1nc(-c2cccc(CNC(=O)C3CCC3)n2)cs1,61%,82%,–
52%,–,CCNC(=O)NCc1cccc(-c2csc(N=C(N)N)n2)n1,91%,34%,–
76%,–,N=C(N)Nc1nc(-c2cccc(CNC(=O)CSCc3ccco3)n2)cs1,16%,49%,–
86%,–,CNC(=O)NCc1cccc(-c2csc(N=C(N)N)n2)n1,79%,57%,–
2%,–,N=C(N)Nc1nc(-c2cccc(CNC(=O)C3CCC(=O)CC3)n2)cs1,37%,62%,–
22%,–,CC(=O)NCc1cncc(-c2csc(N=C(N)N)n2)c1,10%,42%,–
82%,–,CCCNC(=O)NCc1cccc(-c2csc(N=C(N)N)n2)n1,90%,42%,–
7%,–,N=C(N)Nc1nc(-c2cccc(CNC(=O)C3CCCO3)n2)cs1 (stereo unspecified),6%,66%,–
62%,–,CC(C)C(=O)NCc1cccc(-c2csc(N=C(N)N)n2)n1,21%,65%,–
–,–,N=C(N)Nc1nc(-c2cccc(CC(=N)NS(N)(=O)=O)n2)cs1,42%,16%,–
–,–,CC(=O)Nc1cccc(-c2csc(N=C(N)N)n2)n1,16%,43%,–
72%,–,CCC(=O)NCc1cccc(-c2csc(N=C(N)N)n2)n1,81%,70%,50%
